Measurements taken from ChEMBL document CHEMBL3792316, “2-Phenylbenzofuran derivatives as butyrylcholinesterase inhibitors: Synthesis, biological activity and molecular modeling” (Bioorg Med Chem Lett, 2016).
The source made the active and inactive calls. No cut-off for these calls is given here.

Assays:
[1] = Antioxidant activity assessed as ABTS free radical scavenging activity at 100 uM after 1 min by spectrophotometry
Cholinesterase [2] = target: T1, Cholinesterase (Equus caballus, UniProt P81908); assay: Inhibition of equine BChE using S-butyrylthiocholine chloride as substrate by Ellman's method
In short: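 IC50 values are the mean ± SD of three independent experiments.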

[3] = target: Acetylcholinesterase (Electrophorus electricus) (UniProt O42275); assay: Inhibition of electric eel AChE at 100 uM using acetylthiocholine iodide as substrate by Ellman's method
[4] = target: Cholinesterase (Equus caballus) (UniProt P81908); assay: Inhibition of equine BChE at 100 uM using S-butyrylthiocholine chloride as substrate by Ellman's method
[5] = Antioxidant activity assessed as ABTS free radical scavenging activity after 1 min by spectrophotometry
Cholinesterase [6] = target: T1, Cholinesterase; assay: Mixed-type inhibition of equine BChE using S-butyrylthiocholine chloride as substrate assessed as enzyme-substrate complex by Lineweaver-Burk reciprocal plot method
[7] = Cytotoxicity against mouse NSC-34 cells assessed as cell viability after 48 hrs by MTS assay; assay type: cell-based; settings: nsc-34, 48 h
Cholinesterase [8] = target: T1, Cholinesterase; assay: Mixed-type inhibition of equine BChE using S-butyrylthiocholine chloride as substrate assessed as free enzyme by Lineweaver-Burk reciprocal plot method

Sequence of Acetylcholinesterase (Electrophorus electricus) (O42275 24-633 limits assumed): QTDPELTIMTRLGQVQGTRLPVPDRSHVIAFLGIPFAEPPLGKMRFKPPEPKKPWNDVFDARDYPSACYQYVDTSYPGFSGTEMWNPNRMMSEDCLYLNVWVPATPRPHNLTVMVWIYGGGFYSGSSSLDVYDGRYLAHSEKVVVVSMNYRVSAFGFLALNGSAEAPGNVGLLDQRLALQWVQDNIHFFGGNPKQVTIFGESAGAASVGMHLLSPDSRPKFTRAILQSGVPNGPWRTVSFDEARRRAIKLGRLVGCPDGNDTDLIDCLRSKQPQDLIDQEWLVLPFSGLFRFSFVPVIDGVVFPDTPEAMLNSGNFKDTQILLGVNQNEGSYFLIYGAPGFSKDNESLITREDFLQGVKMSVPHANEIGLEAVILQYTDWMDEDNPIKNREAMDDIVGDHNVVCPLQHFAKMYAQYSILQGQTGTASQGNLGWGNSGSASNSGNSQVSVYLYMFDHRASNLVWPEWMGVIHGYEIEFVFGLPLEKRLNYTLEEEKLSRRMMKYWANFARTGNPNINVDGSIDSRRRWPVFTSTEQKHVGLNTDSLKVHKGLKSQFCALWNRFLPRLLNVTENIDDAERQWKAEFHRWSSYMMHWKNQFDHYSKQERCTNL
T1 sequence (P81908 whole entry): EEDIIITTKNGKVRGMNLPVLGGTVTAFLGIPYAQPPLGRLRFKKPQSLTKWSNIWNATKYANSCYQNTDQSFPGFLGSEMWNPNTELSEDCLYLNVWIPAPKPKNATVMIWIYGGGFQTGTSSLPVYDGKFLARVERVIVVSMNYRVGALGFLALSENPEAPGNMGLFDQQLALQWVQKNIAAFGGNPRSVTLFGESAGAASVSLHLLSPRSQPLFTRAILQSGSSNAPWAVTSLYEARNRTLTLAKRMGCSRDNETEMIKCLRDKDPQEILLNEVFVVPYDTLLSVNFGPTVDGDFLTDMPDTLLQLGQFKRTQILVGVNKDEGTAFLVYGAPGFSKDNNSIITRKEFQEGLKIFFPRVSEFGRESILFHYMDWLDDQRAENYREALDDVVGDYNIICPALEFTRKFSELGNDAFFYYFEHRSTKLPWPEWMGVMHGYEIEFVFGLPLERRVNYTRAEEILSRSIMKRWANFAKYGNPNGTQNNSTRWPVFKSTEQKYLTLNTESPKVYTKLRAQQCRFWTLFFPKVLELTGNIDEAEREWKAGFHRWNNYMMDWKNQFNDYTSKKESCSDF
Sequence of Cholinesterase (Equus caballus) (P81908 whole entry): as above

SMILES	INH [1]	IC50 (Cholinesterase [2])	inhibition [3]	inhibition [4]	IC50 ([5]; ABTS free radical)	Ki (Cholinesterase [6])	Activity [7]	Ki (Cholinesterase [8])	IC50 [5]
Oc1ccc(-c2cc3ccccc3o2)cc1	24%	> 100 µM	inactive	inactive					
Cc1cccc2cc(-c3ccc(O)cc3)oc12	72%	77 µM		58%	53.5 µM				
COc1ccc(-c2cc3cccc(Cl)c3o2)cc1		> 100 µM		5%					
Oc1ccc(-c2cc3cc(Cl)ccc3o2)cc1	15%	> 100 µM		15%					
c1ccc(-c2cc3ccccc3o2)cc1		> 100 µM	inactive	6%					
Cc1ccc2oc(-c3ccc(O)cc3)cc2c1	31%	> 100 µM	4.8%	19%					
COc1ccc(-c2cc3ccccc3o2)cc1		> 100 µM	inactive	inactive					
Oc1ccc(-c2cc3cc(Br)ccc3o2)cc1	15%	> 100 µM		16.6%					
Cc1c(C)c2c(c(C)c1O)CCC(C)(C(=O)O)O2 (stereo unspecified) [TROLOX]					13 µM				
Oc1ccc(-c2cc3cccc(Cl)c3o2)cc1	62.4%	30.3 µM		77%		87.4 µM	Non-toxic	5 µM	67.6 µM
Brc1cccc2cc(-c3ccccc3)oc12		> 100 µM	4%	12%					
Oc1ccc(-c2cc3cccc(Br)c3o2)cc1	53%	82.5 µM		54%	93.6 µM				
